Only some compounds are listed: those with a hit (about 1.5% of all), similar ones and a draw of the others.
Hsp70 act: switches on Hsp70 transcription; HeLa Hsp70 promoter luciferase reporter, luminescence; scaled: vehicle 0, proteasome-inhibitor control 100%; activation, % at 10 µM; actives 0.04% (n = 200,000); AID 1203;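 active = activation above the mean across all tested compounds plus 3 SD, cutoff set per campaign, cut at about 5.5% in these data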;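 also: 100% = MG132 at 30 µM as the positive control and 0% = DMSO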
p97 inhibitor: human p97 ATPase inhibition | P55072 | recombinant p97 ATPase, Kinase-Glo ATP luminescence, 3 h | inhibition, % at 8 µM | actives 0.42% (n = 220,000) | AID 1481; in the data active = inhibition above about 15%;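 also: 0% = DMSO vehicle and 100% = wells lacking enzyme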
PP1 counter: PP1-alpha (human) inhibition in PP5 counter-screen; P62136; purified PP1alpha, OMFP fluorescence; inhibition, % at 6.7 µM; actives 0.9% (n = 320,000);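 active = inhibition above the mean inhibition of all tested compounds plus 3 SD, computed separately for each screening campaign, cut at about 15% in these data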
PP5 primary: blocks human protein phosphatase 5 activity. P53041. purified PP5c, OMFP substrate fluorescence. inhibition, % at 6.7 µM. actives 0.18% (n = 320,000). AID 1987;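 active = inhibition above the campaign's mean inhibition across all tested compounds plus 3 SD, cut at about 9.5% in these data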;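 also: 0% = DMSO only and 100% = 100 µM cantharidin control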
Target sequence (P53041 whole entry, looked up): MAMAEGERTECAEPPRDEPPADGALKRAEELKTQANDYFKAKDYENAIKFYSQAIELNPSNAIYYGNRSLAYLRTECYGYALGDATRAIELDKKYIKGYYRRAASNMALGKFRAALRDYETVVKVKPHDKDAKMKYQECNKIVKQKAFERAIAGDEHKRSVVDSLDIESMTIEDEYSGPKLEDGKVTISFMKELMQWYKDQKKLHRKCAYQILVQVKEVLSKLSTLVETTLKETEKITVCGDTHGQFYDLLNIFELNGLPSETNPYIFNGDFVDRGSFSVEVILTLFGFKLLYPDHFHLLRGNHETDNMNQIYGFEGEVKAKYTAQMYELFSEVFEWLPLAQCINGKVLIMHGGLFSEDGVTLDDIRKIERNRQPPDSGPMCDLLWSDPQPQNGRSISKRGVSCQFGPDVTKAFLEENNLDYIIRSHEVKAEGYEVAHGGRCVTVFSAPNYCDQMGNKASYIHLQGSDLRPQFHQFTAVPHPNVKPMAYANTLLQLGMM
PKD1 inh: PKD1 (human) kinase inhibition. Q15139. PKD1 kinase fluorescence polarization assay. inhibition, % (no concentration beside the values). actives 0.056% (n = 200,000). AID 797; in the data active = inhibition above about 50%
RBBP9 inhibitor: human RBBP9 hydrolase inhibition; actives 0.2% (n = 220,000); inhibition, % at 7.94 µM; AID 1515; recombinant RBBP9, FP-Rh probe fluorescence polarization;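 active = inhibition above the campaign mean of all tested compounds plus 3 SD, cut at about 14% in these data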;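 also: plate controls were DMSO wells with RBBP9 for no effect and wells lacking RBBP9 protein for full effect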
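Material: RBBP9 protein. Amount: RBBP9 at 2.5 µM in dispensed solution, before mixing. Schedule: 30 min then 45 min, 25 °C. Medium: Tris buffer pH 8.0, NaCl, Pluronic. Measured by: fluorescence polarization. Measure: percent inhibition from mP, scaled between DMSO and no-protein wells. Replication: one well per compound.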
PP1 inh confirm: human PP1 phosphatase inhibition, confirmation; shares compounds with PP1 counter; inhibition, % at 6.7 µM; AID 2358; purified PP1alpha, OMFP substrate fluorescence; actives 52% (n = 1,900);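 active = mean PP1 inhibition above a set limit taken from the earlier primary screen, cut at about 15% in these data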
PP5 counter: inhibits human PP5 phosphatase in PP1 counter-screen. shares compounds with PP1 counter. purified PP5c, OMFP fluorescence. inhibition, % at 6.7 µM. actives 4% (n = 1,900). AID 2360;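 active = mean PP5 inhibition over triplicate wells above about 9.5% taken from the earlier PP1 screen, limit read from the data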
* marks the source's active call; other numbers are inactive results.

C#CCn1c(=NC(=O)c2sc3ccccc3c2Cl)sc2cc(S(N)(=O)=O)ccc21 was read as Hsp70 act 0, p97 inhibitor 6, PP1 counter 28*, PP5 primary 0, PKD1 inh 14, RBBP9 inhibitor -10, PP1 inh confirm 34* and PP5 counter -5.
`COc1ccc(S(=O)(=O)N2CCN(c3nc(C)cc(C)n3)CC2)cc1` gave PP1 counter -1 and PP5 primary 2.
Screening COc1cccc2cc(C(=O)Nc3ccccc3Cl)/c(=N/NS(=O)(=O)c3ccccc3)oc12 returned PP1 counter 1 and PP5 primary -1.
For CCC(C(=O)NCCCN1CCCC1=O)n1c2ccccc2c2nc(=O)cc(C)n21 (stereo unspecified) the results were PP1 counter 0 and PP5 primary 1.
For COc1cc(/C=C2\SC(=S)N(CCCCC(=O)O)C2=O)ccc1OS(=O)(=O)c1ccc(C)cc1 the results were PP1 counter 31*, PP5 primary 1, PP1 inh confirm 29* and PP5 counter 3.
`CCCCn1c(SCC(=O)NCc2ccco2)nc2c(sc3ccccc32)c1=O` gave Hsp70 act 0, p97 inhibitor 3, PP1 counter 22*, PP5 primary -2, PKD1 inh -3, RBBP9 inhibitor 4, PP1 inh confirm 24* and PP5 counter -2.
For CC(=O)c1ccc(NC(=O)C2CCCNC2=O)cc1 (stereo unspecified) the results were Hsp70 act 0, p97 inhibitor -3, PP1 counter 22*, PP5 primary 3, PKD1 inh -11, RBBP9 inhibitor -9, PP1 inh confirm -2 and PP5 counter -4.
CC1O[C@@H](O[C@H](C)CC/C=C/C(=O)O)C(O)C[C@H]1O (stereo partly specified) was read as PP1 counter 2 and PP5 primary -1.
`CC(=O)C1=C(O)C(=O)N(c2ccc(O)cc2)C1c1ccc(F)cc1` (stereo unspecified) gave PP1 counter 2 and PP5 primary 3.
CCOC(=O)N1CCC(N2CCCC(C(=O)c3cccc(OC(C)C)c3)C2)CC1 (stereo unspecified) was read as p97 inhibitor -2, PP1 counter 1, PP5 primary 1 and RBBP9 inhibitor -4.
CCOC(=O)N1CCN(S(=O)(=O)c2ccc(C(=O)NNc3nc4c(C)cc(C)cc4s3)cc2)CC1 was read as Hsp70 act 0, p97 inhibitor 8, PP1 counter 31*, PP5 primary 6, PKD1 inh -11, RBBP9 inhibitor 2, PP1 inh confirm 19* and PP5 counter -2.
Screening C=CCn1c(SCc2ccc(C(=O)Nc3nccs3)cc2)nnc1-c1ccc(C)c(Cl)c1 returned Hsp70 act 0, p97 inhibitor 1, PP1 counter 18*, PP5 primary 4, PKD1 inh -15, RBBP9 inhibitor -14, PP1 inh confirm 8 and PP5 counter 0.
Screening COc1cc(/C=C2/SC(=S)NC2=O)ccc1OS(=O)(=O)c1ccc(C)cc1 returned Hsp70 act 0, p97 inhibitor -2, PP1 counter 26*, PP5 primary 4, PKD1 inh -9, RBBP9 inhibitor -19, PP1 inh confirm 31* and PP5 counter 2.
CCCCCCCCCCOC(=O)Cn1c(COc2ccc(Cl)cc2)[n+](C)c2ccccc21 was read as PP1 counter 48*, PP5 primary 6, PP1 inh confirm 21* and PP5 counter 2.
Screening CCCc1[nH]n(-c2nc3ccccc3s2)c(=O)c1C=NCCN1CCOCC1 returned Hsp70 act 0, p97 inhibitor 8, PP1 counter 20*, PP5 primary 2, PKD1 inh -8, RBBP9 inhibitor 7, PP1 inh confirm -1 and PP5 counter 1.
For Clc1ccc(C(Cn2ccnc2)OCc2c(Cl)cccc2Cl)c(Cl)c1 (stereo unspecified) the results were PP1 counter 26*, PP5 primary 5, PP1 inh confirm 18* and PP5 counter -3.
CCN(CC)CC(=O)c1c[nH]c2ccccc12 was read as Hsp70 act 0, p97 inhibitor -6, PP1 counter -4, PP5 primary 1, PKD1 inh -15 and RBBP9 inhibitor -11.
Cc1ccc(/C=N/N2CCN(Cc3ccc(C)cc3)CC2)cc1 was read as p97 inhibitor -5, PP1 counter -6, PP5 primary 1 and RBBP9 inhibitor -1.
`COc1ccc(NC(=O)Cn2c(=O)n(CC3CCCO3)c(=O)c3cc(OC)c(OC)cc32)cc1OC` (stereo unspecified) gave PP1 counter -1 and PP5 primary 2.
COc1cc2c(cc1OC)CN(CC(=O)Nc1ccc(F)cc1)C(C(=O)O)C2 (stereo unspecified) was read as PP1 counter 3 and PP5 primary -1.
Screening CCOc1cc(/C=N/N=C(/N)c2nonc2N)cc(Br)c1OCc1ccc(Cl)cc1 returned Hsp70 act 0, p97 inhibitor -1, PP1 counter 18*, PP5 primary 3, PKD1 inh -4, RBBP9 inhibitor -4, PP1 inh confirm 15 and PP5 counter -4.
`Cn1sccc1=O` gave PP1 counter -2 and PP5 primary 3.
For Nc1[nH]n2c(=O)c3c(nc2c1N=Nc1ccccc1)CCCC3 the results were Hsp70 act 0, p97 inhibitor 1, PP1 counter 20*, PP5 primary 4, PKD1 inh -11, RBBP9 inhibitor -2, PP1 inh confirm 21* and PP5 counter 5.
Screening Nc1c(C(=O)CSc2nccn2-c2ccc(Cl)cc2)c(=O)[nH]c(=O)n1C1CC1 returned PP1 counter -1 and PP5 primary -1.
CCOc1ccc(OCC)c(NC(=O)C2CCCN(C(=O)c3ccc(Cl)cc3)C2)c1 (stereo unspecified) was read as PP1 counter 1 and PP5 primary 1.
For COc1ccc(CC(NC(C)=O)C(=O)NC2CCN(C(=O)c3cc(OC)c(OC)c(OC)c3)CC2)cc1 (stereo unspecified) the results were p97 inhibitor 6, PP1 counter -7, PP5 primary 1 and RBBP9 inhibitor 0.
Screening COc1ccccc1/C=C1\SC(=S)N(CCC(=O)Nc2ccc(C(=O)O)c(O)c2)C1=O returned PP1 counter 27*, PP5 primary 3, PP1 inh confirm 14 and PP5 counter 1.

Source: PubChem BioAssay (several laboratories)
